# Data from ChEMBL document CHEMBL3227988, “Synthesis and antiviral activities of arabinofuranosyl-5-ethylpyrimidine nucleosides. Selective antiherpes activity of 1-(beta-D-arabinofuranosyl)-5-ethyluracil” (J Med Chem, 1979).
# Calls of active or inactive are those of the source. No cut-off for these calls is given here.
# Key:
# [1] = system: Vesicular stomatitis virus; assay: Antiviral activity against Vesicular stomatitis virus infected in primary rabbit kidney cells assessed as inhibition of virus-induced cytopathogenicity treated immediately after virus adsorption measured 2 to 3 days after virus infection; assay type: functional
# [2] = Antimetabolic activity against primary rabbit kidney cells assessed as inhibition of [methyl-3H]dThd incorporation into DNA after 16 hrs; assay type: ADME, cell-based, Oryctolagus cuniculus
# Outline: (§1)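 Compound added to primary rabbit kidney cell cultures together with the radiolabeled DNA precursor. Input per 10^? cells: [methyl-3H]dThd 0.12 μCi/0.01 nmol, [2-14C]dUrd 14 μCi/250 nmol. Incorporation measured after 16 h incubation. Value is the concentration giving 50% inhibition of precursor incorporation.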
# Human alphaherpesvirus 1 [3] = assay: Antiviral activity against Herpes simplex virus-1 KOS infected in human skin fibroblast cells assessed as inhibition of virus-induced cytopathogenicity treated immediately after virus adsorption measured 2 to 3 days after virus infection; assay type: functional; conditions: Human alphaherpesvirus 1, KOS
# Human alphaherpesvirus 2 [4] = assay: Antiviral activity against Herpes simplex virus-2 196 infected in primary rabbit kidney cells assessed as inhibition of virus-induced cytopathogenicity treated immediately after virus adsorption measured 2 to 3 days after virus infection; assay type: functional; conditions: Human alphaherpesvirus 2, 196
# Human alphaherpesvirus 2 [5] = assay: Antiviral activity against Herpes simplex virus-2 LYONS infected in primary rabbit kidney cells assessed as inhibition of virus-induced cytopathogenicity treated immediately after virus adsorption measured 2 to 3 days after virus infection; assay type: functional; conditions: Human alphaherpesvirus 2, LYONS
# [6] = Antimetabolic activity against primary rabbit kidney cells assessed as inhibition of [2-14C]dUrd incorporation into DNA after 16 hrs; assay type: ADME, cell-based, Oryctolagus cuniculus; outline: as §1
# Human alphaherpesvirus 1 [7] = assay: Antiviral activity against Herpes simplex virus-1 KOS infected in primary rabbit kidney cells assessed as inhibition of virus-induced cytopathogenicity treated immediately after virus adsorption measured 2 to 3 days after virus infection; assay type: functional; conditions: Human alphaherpesvirus 1, KOS
# Human alphaherpesvirus 1 [8] = assay: Antiviral activity against Herpes simplex virus-1 KOS infected in primary rabbit kidney cells assessed as inhibition of virus-induced cytopathogenicity at 200 ug/ml treated immediately after virus adsorption measured 2 to 3 days after virus infection; assay type: functional, organism-based
# Human alphaherpesvirus 2 [9] = assay: Antiviral activity against Herpes simplex virus-2 196 infected in primary rabbit kidney cells assessed as inhibition of virus-induced cytopathogenicity at 200 ug/ml treated immediately after virus adsorption measured 2 to 3 days after virus infection; assay type: functional, organism-based
# Human alphaherpesvirus 2 [10] = assay: Antiviral activity against Herpes simplex virus-2 LYONS infected in primary rabbit kidney cells assessed as inhibition of virus-induced cytopathogenicity at 200 ug/ml treated immediately after virus adsorption measured 2 to 3 days after virus infection; assay type: functional, organism-based
# Human alphaherpesvirus 1 [11] = assay: Antiviral activity against Herpes simplex virus-1 KOS infected in human skin fibroblast cells assessed as inhibition of virus-induced cytopathogenicity at 200 ug/ml treated immediately after virus adsorption measured 2 to 3 days after virus infection; assay type: functional, organism-based
# [12] = Antiviral index, ratio of minimal toxic dose require to inhibit cellular DNA synthesis in primary rabbit kidney cells by 50% to minimal effective dose require to inhibit HSV1 KOS cytopathogenicity; assay type: toxicity, cell-based
# Outline: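 Ratio of two doses. Numerator: dose inhibiting cellular DNA synthesis by 50%, measured as dThd or dUrd incorporation over 16 h. Denominator: minimal dose inhibiting HSV-1 KOS cytopathogenicity. For the CPE assay, virus input was 100 CCID50 per culture and compound was added right after adsorption. CPE was scored once untreated infected controls reached full CPE, generally at 2-3 days.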
# Human alphaherpesvirus 1 [13] = assay: Antiviral activity against Herpes simplex virus-1 KOS infected in primary rabbit kidney cells assessed as log reduction in virus yield at 100 ug/ml treated immediately after virus adsorption measured 24 to 48 hrs after virus infection; assay type: functional
# Vaccinia virus = assay: Antiviral activity against Vaccinia virus infected in primary rabbit kidney cells assessed as growth inhibition at 100 ug/ml treated immediately after virus adsorption measured 24 to 48 hrs after virus infection; assay type: functional, organism-based; conditions: Orthopoxvirus vaccinia
Compound,MIC [1] [µg/mL],MIC [2] [µg/mL],MIC (Human alphaherpesvirus 1 [3]) [µg/mL],MIC (Human alphaherpesvirus 2 [4]) [µg/mL],MIC (Human alphaherpesvirus 2 [5]) [µg/mL],MIC [6] [µg/mL],MIC (Human alphaherpesvirus 1 [7]) [µg/mL],inhibition (Human alphaherpesvirus 1 [8]),inhibition (Human alphaherpesvirus 2 [9]),inhibition (Human alphaherpesvirus 2 [10]),inhibition (Human alphaherpesvirus 1 [11]),selectivity ratio [12],log10PFU/ml (Human alphaherpesvirus 1 [13]),inhibition (Vaccinia virus)
Nc1ccn([C@@H]2O[C@H](CO)[C@@H](O)[C@@H]2O)c(=O)n1 [CYTARABINE],4,0.1,0.02,0.03,0.04,0.05,0.03,–,–,–,–,–,–,–
CCc1cn([C@H]2O[C@H](CO)[C@@H](O)[C@@H]2O)c(=O)nc1N,–,–,–,–,–,–,–,inactive,inactive,inactive,inactive,–,–,–
CCc1cn([C@@H]2O[C@H](CO)[C@@H](O)[C@@H]2O)c(=O)[nH]c1=O,> 200,> 200,2,20,10,> 200,2,–,–,–,–,> 100,>3,inactive
Cc1cn([C@@H]2O[C@H](CO)[C@@H](O)[C@@H]2O)c(=O)[nH]c1=O,> 200,300,0.1,0.4,0.3,300,0.2,–,–,–,–,–,–,–
CCc1cn([C@@H]2O[C@H](CO)[C@@H](O)[C@@H]2O)c(=O)nc1N,> 200,–,20,–,–,> 200,100,–,–,–,–,–,–,–
CCc1cn([C@H]2O[C@H](CO)[C@@H](O)[C@@H]2O)c(=O)[nH]c1=O,–,–,–,–,–,–,–,inactive,inactive,inactive,inactive,–,–,–
O=c1ccn([C@@H]2O[C@H](CO)[C@@H](O)[C@@H]2O)c(=O)[nH]1 [ARAURIDINE],> 200,300,20,20,20,> 400,20,–,–,–,–,–,–,–
